Test results from ChEMBL document CHEMBL1138747, “Synthesis and structure--activity relationship in a class of indolebutylpiperazines as dual 5-HT(1A) receptor agonists and serotonin reuptake inhibitors” (J Med Chem, 2004).

Columns and labels:
[1] = target: Sodium-dependent serotonin transporter (Rattus norvegicus, UniProt P31652); test: Inhibition of [3H]5-HT re-uptake in rat synaptosomes; assay type: subcellular, Brain
[2] = target: D(2) dopamine receptor (Rattus norvegicus, UniProt P61169); test: Displacement of [3H]spiperone from dopamine D2 receptor of rat striatal membranes; assay type: cell membranes, Membrane
In short: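 IC50 from 5–10 compound concentrations, each in triplicate, taken as the concentration (nM) giving 50% inhibition of specific radioligand binding.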

[3] = target: T1, 5-hydroxytryptamine receptor 1A (Rattus norvegicus, UniProt P19327); test: Inhibition of 8-OH DPAT binding to rat hydroxytryptamine 1A receptor
T1 sequence (P19327 whole entry): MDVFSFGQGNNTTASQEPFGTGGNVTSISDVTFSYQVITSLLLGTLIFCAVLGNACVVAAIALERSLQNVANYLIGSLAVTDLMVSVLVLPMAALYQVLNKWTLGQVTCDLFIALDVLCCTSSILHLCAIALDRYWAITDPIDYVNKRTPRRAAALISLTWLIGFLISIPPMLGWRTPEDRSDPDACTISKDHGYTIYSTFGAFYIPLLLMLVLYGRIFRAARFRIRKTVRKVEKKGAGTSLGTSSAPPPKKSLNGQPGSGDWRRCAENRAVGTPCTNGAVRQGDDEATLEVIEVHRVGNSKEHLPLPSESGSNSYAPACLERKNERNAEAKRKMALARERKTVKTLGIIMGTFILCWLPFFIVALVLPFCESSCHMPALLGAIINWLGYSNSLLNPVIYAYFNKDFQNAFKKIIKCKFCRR

[4] = tested on: Rattus norvegicus; test: Dose required to inhibit ultrasonic vocalisation on peroral administered; assay type: functional; settings: po, read-out: ID50 (the source's name)
In short: (§1)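 Rat ultrasonic vocalization test. In a priming session, up to 10 grid-floor shocks were given (1.8 mA, 0.3 s, 20 s apart). Rats not vocalizing on three consecutive trials were excluded. Next day, rats were tested 2 h after dosing: five shocks, then vocalization duration recorded over 3 min. ID50 (dose for half-maximal inhibition) came from dose–response curves.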

[5] = tested on: Rattus norvegicus; test: Dose required to inhibit ultrasonic vocalisation on subcutaneous administered; assay type: functional; settings: sc, read-out: ID50 (the source's name); in short: as §1

Chain of Sodium-dependent serotonin transporter (P31652 whole entry): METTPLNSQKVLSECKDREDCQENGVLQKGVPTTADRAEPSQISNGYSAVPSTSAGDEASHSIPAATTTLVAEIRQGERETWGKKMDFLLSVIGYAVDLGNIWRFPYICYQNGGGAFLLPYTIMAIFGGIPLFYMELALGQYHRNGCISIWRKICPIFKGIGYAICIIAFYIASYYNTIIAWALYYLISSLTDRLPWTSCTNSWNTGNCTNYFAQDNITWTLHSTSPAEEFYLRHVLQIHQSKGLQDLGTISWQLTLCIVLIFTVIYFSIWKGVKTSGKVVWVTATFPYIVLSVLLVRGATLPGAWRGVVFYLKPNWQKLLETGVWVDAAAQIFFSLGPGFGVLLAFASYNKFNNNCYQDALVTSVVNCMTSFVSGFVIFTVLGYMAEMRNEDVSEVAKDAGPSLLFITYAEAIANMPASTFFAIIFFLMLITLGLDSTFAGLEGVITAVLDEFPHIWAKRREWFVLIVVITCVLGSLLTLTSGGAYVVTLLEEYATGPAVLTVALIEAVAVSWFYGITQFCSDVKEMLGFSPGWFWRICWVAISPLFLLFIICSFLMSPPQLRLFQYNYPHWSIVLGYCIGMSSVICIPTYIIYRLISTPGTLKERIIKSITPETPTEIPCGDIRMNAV
Chain of D(2) dopamine receptor (P61169 whole entry): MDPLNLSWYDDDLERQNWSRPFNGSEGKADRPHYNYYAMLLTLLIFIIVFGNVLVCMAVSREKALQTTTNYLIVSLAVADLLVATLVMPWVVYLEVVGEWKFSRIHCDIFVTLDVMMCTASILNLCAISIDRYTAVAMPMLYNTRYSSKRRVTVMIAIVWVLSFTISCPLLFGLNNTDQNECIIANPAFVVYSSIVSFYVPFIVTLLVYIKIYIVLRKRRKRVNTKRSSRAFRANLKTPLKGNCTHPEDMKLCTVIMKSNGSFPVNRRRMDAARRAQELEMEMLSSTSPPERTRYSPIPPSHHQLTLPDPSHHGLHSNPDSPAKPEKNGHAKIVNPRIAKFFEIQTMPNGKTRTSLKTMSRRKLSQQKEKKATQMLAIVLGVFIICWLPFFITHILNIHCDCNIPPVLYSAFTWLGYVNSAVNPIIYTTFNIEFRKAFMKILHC

SMILES	IC50 [1] [nM]	IC50 [2] [nM]	IC50 [3] [nM]	ED50 [4] [mg/kg]	ED50 [5] [mg/kg]
O/N=C/c1ccc2[nH]cc(CCCCN3CCN(c4ccc5c(c4)OCCO5)CC3)c2c1	5	9.4	0.4	–	–
O=Cc1ccc2[nH]cc(CCCCN3CCN(c4ccc5c(c4)OCCO5)CC3)c2c1	1	< 100	0.7	–	–
COc1cc(C#N)ccc1N1CCN(CCCCc2c[nH]c3ccc(C#N)cc23)CC1	4.1	6	8	–	–
CCOCCOCCOc1cccc(N2CCN(CCCCc3c[nH]c4ccc(C#N)cc34)CC2)c1C#N	3.2	28	2	–	–
Fc1ccc2[nH]cc(CCCCN3CCN(c4ccc5c(c4)OCCO5)CC3)c2c1	1	130	5	–	–
COc1ccc2[nH]cc(CCCCN3CCN(c4ccc5c(c4)OCCO5)CC3)c2c1	100	–	–	–	–
N#Cc1ccc2[nH]cc(CCCCN3CCN(c4cccc5cc(C(N)=O)oc45)CC3)c2c1	2.6	39	1.9	–	–
Fc1ccc2[nH]cc(CCCCN3CCN(c4ccc5c(c4)OCO5)CC3)c2c1	1	< 100	4	–	–
N#Cc1ccc2[nH]cc(CCCCN3CCN(c4ccc5c(c4)OCO5)CC3)c2c1	0.6	4.9	0.7	4	1
O=C(O)c1ccc2[nH]cc(CCCCN3CCN(c4ccc5c(c4)OCCO5)CC3)c2c1	–	> 100	4	–	–
COC(=O)c1ccc2[nH]cc(CCCCN3CCN(c4ccc5c(c4)OCCO5)CC3)c2c1	50	< 100	0.6	–	–
N#Cc1ccc2[nH]cc(CCCCN3CCN(c4cc(F)c(C#N)c(F)c4)CC3)c2c1	5.4	–	36	–	–
N#Cc1ccc2[nH]cc(CCCCN3CCN(c4ccc5c(c4)OCCO5)CC3)c2c1	0.4	5.6	1	–	–
N#Cc1ccc2[nH]cc(CCCCN3CCN(c4ccccc4C(N)=O)CC3)c2c1	16	47	6.4	–	–
N#Cc1ccc2[nH]cc(CCCCN3CCN(c4c(C#N)cccc4C#N)CC3)c2c1	2	< 100	40	–	–
N#Cc1ccc2[nH]cc(CCCCN3CCN(c4cccc5nsnc45)CC3)c2c1	1.5	1.4	1	–	–
NC(=O)c1cc2cc(N3CCN(CCCCc4c[nH]c5ccc(F)cc45)CC3)ccc2o1	0.3	> 100	3	–	–
Clc1ccc2[nH]cc(CCCCN3CCN(c4ccc5c(c4)OCCO5)CC3)c2c1	20	> 100	40	–	–
Oc1ccc2[nH]cc(CCCCN3CCN(c4ccc5c(c4)OCCO5)CC3)c2c1	0.5	77	0.2	–	–
NC(=O)c1ccc2[nH]cc(CCCCN3CCN(c4ccc5c(c4)OCCO5)CC3)c2c1	60	–	–	–	–
c1ccc2c(CCCCN3CCN(c4ccc5c(c4)OCCO5)CC3)c[nH]c2c1	10	> 100	8	–	–
COc1ccc(Cl)cc1N1CCN(CCCCc2c[nH]c3ccc(C#N)cc23)CC1	6.8	–	30	–	–
COc1ccccc1N1CCN(CCCCc2c[nH]c3ccc(C#N)cc23)CC1	3	0.7	1	–	–
COc1cccc(N2CCN(CCCCc3c[nH]c4ccc(C#N)cc34)CC2)c1C#N	3.9	1.4	5.6	–	–

Further lines, with some results ahead:

IC50 [1] [nM]	IC50 [2] [nM]	IC50 [3] [nM]	SMILES	ED50 [4] [mg/kg]	ED50 [5] [mg/kg]
0.3	40	60	COc1ccc(N2CCN(CCCCc3c[nH]c4ccc(C#N)cc34)CC2)cc1OC	–	–
3.1	1400	3.2	N#Cc1ccc2[nH]cc(CCCCN3CCN(c4ccc5c(c4)CC(C(N)=O)O5)CC3)c2c1 (centres undefined)	–	–
3.9	8	8.7	N#Cc1ccc2[nH]cc(CCCCN3CCN(c4ccc5occc5c4)CC3)c2c1	–	–
1	> 630	0.4	N#Cc1ccc2[nH]cc(CCCCN3CCN(c4ccc5oc(C#N)cc5c4)CC3)c2c1	–	–
1	13	4	N#Cc1ccc2[nH]cc(CCCCN3CCN(c4ccc5c(c4)CCO5)CC3)c2c1	–	–
0.3	–	3.1	N#Cc1ccc2[nH]cc(CCCCN3CCN(c4ccc5sc(C(N)=O)cc5c4)CC3)c2c1	–	–
2	> 100	40	N#Cc1ccc(N2CCN(CCCCc3c[nH]c4ccc(F)cc34)CC2)cc1	–	–
5.5	220	3.3	N#Cc1ccc2[nH]cc(CCCCN3CCN(c4ccc5occc5c4C(N)=O)CC3)c2c1	–	–
3	> 100	5	N#Cc1cc2cc(N3CCN(CCCCc4c[nH]c5ccc(F)cc45)CC3)ccc2o1	–	–
1.3	255	1.1	N#Cc1ccc(N2CCN(CCCCc3c[nH]c4ccc(C#N)cc34)CC2)cc1	14	–
0.5	35	6	N#Cc1ccc2[nH]cc(CCCCN3CCN(c4ccc(O)cc4)CC3)c2c1	–	–
0.6	> 270	118	N#Cc1ccc2[nH]cc(CCCCN3CCN(c4ccc(C(N)=O)cc4)CC3)c2c1	–	–
1	4.2	–	N#Cc1ccc2[nH]cc(CCCCN3CCN(c4ccc(F)cc4)CC3)c2c1	7	3
0.9	< 42	5	N#Cc1ccc2[nH]cc(CCCCN3CCN(c4ccc5c(c4)CCCO5)CC3)c2c1	–	–
8.5	6.6	1.4	N#Cc1ccc2[nH]cc(CCCCN3CCN(c4cccc5oc(C(N)=O)cc45)CC3)c2c1	–	–
1	3.8	400	N#Cc1ccc2[nH]cc(CCCCN3CCN(c4ccccc4)CC3)c2c1	–	–
3.1	31	2	N#Cc1ccc2[nH]cc(CCCCN3CCN(c4ccc5nsnc5c4)CC3)c2c1	–	3
0.7	740	0.1	N#Cc1ccc2[nH]cc(CCCCN3CCN(c4ccc5oc(=O)ccc5c4)CC3)c2c1	4	0.5
0.5	46	1	COc1ccc(N2CCN(CCCCc3c[nH]c4ccc(C#N)cc34)CC2)cc1	–	–
2.4	5.7	1.6	N#Cc1ccc2[nH]cc(CCCCN3CCN(c4ccc5[nH]ccc5c4)CC3)c2c1	–	–
0.9	> 100	0.7	O=c1ccc2cc(N3CCN(CCCCc4c[nH]c5ccc(F)cc45)CC3)ccc2o1	–	–
0.8	43	400	N#Cc1ccc2[nH]cc(CCCCN3CCN(c4ccc(O)c(C#N)c4)CC3)c2c1	–	–
2	–	12	N#Cc1ccc2[nH]cc(CCCCN3CCN(c4ccc(C#N)c(C#N)c4)CC3)c2c1	–	–
3.4	–	14	COc1cc(N2CCN(CCCCc3c[nH]c4ccc(C#N)cc34)CC2)ccc1C#N	–	–
2	140	14	N#Cc1ccc2[nH]cc(CCCCN3CCN(c4ccc5[nH]c(C(N)=O)cc5c4)CC3)c2c1	–	–
